# Measured values from ChEMBL document CHEMBL1145725, “Synthesis and antimicrobial activity of novel globomycin analogues” (2003).
# System: Enterobacter cloacae
# Test: Antibacterial activity against Enterobacter cloacae SANK 72690
# Type: functional
# Settings: not given
# Procedure, shortened: (§1)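 MIC by agar dilution on Nutrient Agar, following the NCCLS standard dilution method for aerobically growing bacteria.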
row,MIC [µg/mL],Structure (SMILES)
1,> 100,CCCCCC[C@H]1OC(=O)CNC(=O)[C@@H]([C@@H](C)O)NC(=O)[C@H](CO)NC(=O)[C@H]([C@@H](C)CC)NC(=O)[C@H](CC(C)C)N(C)C(=O)[C@@H]1C
2,12.5,CCCCCCCC[C@H]1OC(=O)CNC(=O)[C@H]([C@H](C)O)NC(=O)[C@H](CO)NC(=O)[C@H]([C@H](C)CC)NC(=O)[C@H](CC(C)C)N(C)C(=O)[C@@H]1C

# System: Escherichia coli
# Test: Antibacterial activity against Escherichia coli SANK 70569 (NIHJ JC-2)
# Type: functional
# Settings: not given
# Procedure, shortened: as §1
row,MIC [µg/mL],Structure (SMILES)
1,> 100,CCCCCC[C@H]1OC(=O)CNC(=O)[C@@H]([C@@H](C)O)NC(=O)[C@H](CO)NC(=O)[C@H]([C@@H](C)CC)NC(=O)[C@H](CC(C)C)N(C)C(=O)[C@@H]1C
2,3.13,CCCCCCCC[C@H]1OC(=O)CNC(=O)[C@H]([C@H](C)O)NC(=O)[C@H](CO)NC(=O)[C@H]([C@H](C)CC)NC(=O)[C@H](CC(C)C)N(C)C(=O)[C@@H]1C

# System: Salmonella enteritidis
# Test: Antibacterial activity against Salmonella enteritidis SANK 72390
# Type: functional, Salmonella enterica subsp. enterica serovar Enteritidis
# Settings: Salmonella enterica
# Procedure, shortened: as §1
row,MIC [µg/mL],Structure (SMILES)
1,> 100,CCCCCC[C@H]1OC(=O)CNC(=O)[C@@H]([C@@H](C)O)NC(=O)[C@H](CO)NC(=O)[C@H]([C@@H](C)CC)NC(=O)[C@H](CC(C)C)N(C)C(=O)[C@@H]1C
2,6.25,CCCCCCCC[C@H]1OC(=O)CNC(=O)[C@H]([C@H](C)O)NC(=O)[C@H](CO)NC(=O)[C@H]([C@H](C)CC)NC(=O)[C@H](CC(C)C)N(C)C(=O)[C@@H]1C

# System: Escherichia coli
# Test: Antibacterial activity against Escherichia coli SANK 72290
# Type: functional
# Settings: not given
# Procedure, shortened: as §1
row,MIC [µg/mL],Structure (SMILES)
1,> 100,CCCCCC[C@H]1OC(=O)CNC(=O)[C@@H]([C@@H](C)O)NC(=O)[C@H](CO)NC(=O)[C@H]([C@@H](C)CC)NC(=O)[C@H](CC(C)C)N(C)C(=O)[C@@H]1C
2,3.13,CCCCCCCC[C@H]1OC(=O)CNC(=O)[C@H]([C@H](C)O)NC(=O)[C@H](CO)NC(=O)[C@H]([C@H](C)CC)NC(=O)[C@H](CC(C)C)N(C)C(=O)[C@@H]1C

# System: Morganella morganii
# Test: Antibacterial activity against Morganella morganii SANK 72990
# Type: functional
# Settings: not given
# Procedure, shortened: as §1
row,MIC [µg/mL],Structure (SMILES)
1,> 100,CCCCCC[C@H]1OC(=O)CNC(=O)[C@@H]([C@@H](C)O)NC(=O)[C@H](CO)NC(=O)[C@H]([C@@H](C)CC)NC(=O)[C@H](CC(C)C)N(C)C(=O)[C@@H]1C
2,> 100,CCCCCCCC[C@H]1OC(=O)CNC(=O)[C@H]([C@H](C)O)NC(=O)[C@H](CO)NC(=O)[C@H]([C@H](C)CC)NC(=O)[C@H](CC(C)C)N(C)C(=O)[C@@H]1C

# System: Serratia marcescens
# Test: Antibacterial activity against Serratia marcescens SANK 72790
# Type: functional
# Settings: not given
# Procedure, shortened: as §1
row,MIC [µg/mL],Structure (SMILES)
1,> 100,CCCCCC[C@H]1OC(=O)CNC(=O)[C@@H]([C@@H](C)O)NC(=O)[C@H](CO)NC(=O)[C@H]([C@@H](C)CC)NC(=O)[C@H](CC(C)C)N(C)C(=O)[C@@H]1C
2,12.5,CCCCCCCC[C@H]1OC(=O)CNC(=O)[C@H]([C@H](C)O)NC(=O)[C@H](CO)NC(=O)[C@H]([C@H](C)CC)NC(=O)[C@H](CC(C)C)N(C)C(=O)[C@@H]1C

# System: Staphylococcus aureus
# Test: Antibacterial activity against Staphylococcus aureus SANK 71890 (MRSA)
# Type: functional
# Settings: not given
# Procedure, shortened: as §1
row,MIC [µg/mL],Structure (SMILES)
1,50,CCCCCCCC[C@H]1OC(=O)CNC(=O)[C@H]([C@H](C)O)NC(=O)[C@H](CO)NC(=O)[C@H]([C@H](C)CC)NC(=O)[C@H](CC(C)C)N(C)C(=O)[C@@H]1C

# System: Enterococcus faecalis
# Test: Antibacterial activity against Enterococcus faecalis SANK 71990
# Type: functional
# Settings: not given
# Procedure, shortened: as §1
row,MIC [µg/mL],Structure (SMILES)
1,100,CCCCCCCC[C@H]1OC(=O)CNC(=O)[C@H]([C@H](C)O)NC(=O)[C@H](CO)NC(=O)[C@H]([C@H](C)CC)NC(=O)[C@H](CC(C)C)N(C)C(=O)[C@@H]1C

# System: Staphylococcus aureus
# Test: Antibacterial activity against Staphylococcus aureus SANK 70668
# Type: functional
# Settings: not given
# Procedure, shortened: as §1
row,MIC [µg/mL],Structure (SMILES)
1,50,CCCCCCCC[C@H]1OC(=O)CNC(=O)[C@H]([C@H](C)O)NC(=O)[C@H](CO)NC(=O)[C@H]([C@H](C)CC)NC(=O)[C@H](CC(C)C)N(C)C(=O)[C@@H]1C

# System: Proteus vulgaris
# Test: Antibacterial activity against Proteus vulgaris SANK 72890
# Type: functional
# Settings: not given
# Procedure, shortened: as §1
row,MIC [µg/mL],Structure (SMILES)
1,> 100,CCCCCC[C@H]1OC(=O)CNC(=O)[C@@H]([C@@H](C)O)NC(=O)[C@H](CO)NC(=O)[C@H]([C@@H](C)CC)NC(=O)[C@H](CC(C)C)N(C)C(=O)[C@@H]1C
2,> 100,CCCCCCCC[C@H]1OC(=O)CNC(=O)[C@H]([C@H](C)O)NC(=O)[C@H](CO)NC(=O)[C@H]([C@H](C)CC)NC(=O)[C@H](CC(C)C)N(C)C(=O)[C@@H]1C

# System: Staphylococcus aureus
# Test: Antibacterial activity against Staphylococcus aureus SANK 71790
# Type: functional
# Settings: not given
# Procedure, shortened: as §1
row,MIC [µg/mL],Structure (SMILES)
1,50,CCCCCCCC[C@H]1OC(=O)CNC(=O)[C@H]([C@H](C)O)NC(=O)[C@H](CO)NC(=O)[C@H]([C@H](C)CC)NC(=O)[C@H](CC(C)C)N(C)C(=O)[C@@H]1C

# System: Klebsiella pneumoniae
# Test: Antibacterial activity against Klebsiella pneumoniae SANK 72490
# Type: functional
# Settings: not given
# Procedure, shortened: as §1
row,MIC [µg/mL],Structure (SMILES)
1,> 100,CCCCCC[C@H]1OC(=O)CNC(=O)[C@@H]([C@@H](C)O)NC(=O)[C@H](CO)NC(=O)[C@H]([C@@H](C)CC)NC(=O)[C@H](CC(C)C)N(C)C(=O)[C@@H]1C
2,3.13,CCCCCCCC[C@H]1OC(=O)CNC(=O)[C@H]([C@H](C)O)NC(=O)[C@H](CO)NC(=O)[C@H]([C@H](C)CC)NC(=O)[C@H](CC(C)C)N(C)C(=O)[C@@H]1C

# System: Enterobacter cloacae
# Test: Antibacterial activity against Enterobacter cloacae 846
# Type: functional
# Settings: not given
# Procedure, shortened: as §1
row,MIC [µg/mL],Structure (SMILES)
1,> 100,CCCCCC[C@H]1OC(=O)CNC(=O)[C@@H]([C@@H](C)O)NC(=O)[C@H](CO)NC(=O)[C@H]([C@@H](C)CC)NC(=O)[C@H](CC(C)C)N(C)C(=O)[C@@H]1C
2,1.56,CCCCCCCC[C@H]1OC(=O)CNC(=O)[C@H]([C@H](C)O)NC(=O)[C@H](CO)NC(=O)[C@H]([C@H](C)CC)NC(=O)[C@H](CC(C)C)N(C)C(=O)[C@@H]1C

# System: Pseudomonas aeruginosa
# Test: Antibacterial activity against Pseudomonas aeruginosa SANK 73190
# Type: functional
# Settings: not given
# Procedure, shortened: as §1
row,MIC [µg/mL],Structure (SMILES)
1,> 100,CCCCCC[C@H]1OC(=O)CNC(=O)[C@@H]([C@@H](C)O)NC(=O)[C@H](CO)NC(=O)[C@H]([C@@H](C)CC)NC(=O)[C@H](CC(C)C)N(C)C(=O)[C@@H]1C
2,> 100,CCCCCCCC[C@H]1OC(=O)CNC(=O)[C@H]([C@H](C)O)NC(=O)[C@H](CO)NC(=O)[C@H]([C@H](C)CC)NC(=O)[C@H](CC(C)C)N(C)C(=O)[C@@H]1C

# System: Pseudomonas aeruginosa
# Test: Antibacterial activity against Pseudomonas aeruginosa SANK 3719
# Type: functional
# Settings: not given
# Procedure, shortened: as §1
row,MIC [µg/mL],Structure (SMILES)
1,> 100,CCCCCC[C@H]1OC(=O)CNC(=O)[C@@H]([C@@H](C)O)NC(=O)[C@H](CO)NC(=O)[C@H]([C@@H](C)CC)NC(=O)[C@H](CC(C)C)N(C)C(=O)[C@@H]1C
2,> 100,CCCCCCCC[C@H]1OC(=O)CNC(=O)[C@H]([C@H](C)O)NC(=O)[C@H](CO)NC(=O)[C@H]([C@H](C)CC)NC(=O)[C@H](CC(C)C)N(C)C(=O)[C@@H]1C

# System: Pseudomonas aeruginosa
# Test: Antibacterial activity against Pseudomonas aeruginosa SANK 73090
# Type: functional
# Settings: not given
# Procedure, shortened: as §1
row,MIC [µg/mL],Structure (SMILES)
1,> 100,CCCCCC[C@H]1OC(=O)CNC(=O)[C@@H]([C@@H](C)O)NC(=O)[C@H](CO)NC(=O)[C@H]([C@@H](C)CC)NC(=O)[C@H](CC(C)C)N(C)C(=O)[C@@H]1C
2,> 100,CCCCCCCC[C@H]1OC(=O)CNC(=O)[C@H]([C@H](C)O)NC(=O)[C@H](CO)NC(=O)[C@H]([C@H](C)CC)NC(=O)[C@H](CC(C)C)N(C)C(=O)[C@@H]1C
